Seven compounds from ChEMBL document CHEMBL1140705, “Synthesis and evaluation of N-methyl and S-methyl 11C-labeled 6-methylthio-2-(4'-N,N-dimethylamino)phenylimidazo[1,2-a]pyridines as radioligands for imaging beta-amyloid plaques in Alzheimer's disease” (J Med Chem, 2008) can be followed below.

Data set [1] can be described thus: Stability in rat whole blood after 60 mins. The class given is ADME, tissue-based. Particulars: read-out: Stability. The essentials: (§1)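 No-carrier-added [11C] tracer (25.0 µCi monkey, 46.5 µCi rat) in 1 mL whole blood, shaken at 37 °C. Aliquots taken at 60 and 90 min into acetonitrile spiked with carrier, centrifuged, and supernatant radio-HPLC gives percent unchanged. Pellet counting gives extraction recovery.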

Data set [2] in a line: Stability in rat brain after 60 mins. The class given is ADME, tissue-based. Particulars: read-out: Stability. The method, boiled down: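 Rat brain (1.75 g) homogenized in saline on ice and incubated with formulated [11C] tracer (186 µCi) at 37 °C with shaking. Aliquots quenched into carrier-spiked acetonitrile, centrifuged, and supernatant analysed by radio-HPLC for percent unchanged.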

Data set [3] can be described thus: Stability in monkey whole blood after 30 mins. Particulars: rhesus monkey, read-out: Stability. The class given is ADME, tissue-based, Macaca mulatta.
Data set [4] in a line: Stability in monkey whole blood after 90 mins. To be noted: rhesus monkey, read-out: Stability. In kind it is ADME, tissue-based, Macaca mulatta. The method, boiled down:
as §1

The test system of data set [5] is Plasma. Kind of data set: Biodistribution in rat plasma at 0.9 to 1.9 Ci/umol, penile iv after 2.33 mins. In kind it is ADME, organism-based. To be noted: in vivo, 140 s. The essentials: (§2)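 No-carrier-added [11C] tracer (0.82-3.6 mCi) given by penile vein to rats, killed at 2.33, 2.83 or 30 min. Brain tissue extracted and homogenized in acetonitrile/water with carrier, plasma treated likewise, urine analysed directly, all by reverse-phase radio-HPLC. Radioactivity normalized to injected dose and body weight as % SUV, split into parent and three radiometabolites.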

In data set [6] the test system is Cerebellum. Description: Biodistribution in rat cerebellum at 0.9 to 1.9 Ci/umol, penile iv after 2.83 mins. To be noted: in vivo, 170 s. The class given is ADME, organism-based. The essentials: as §2
Data set [7] relates to Cerebrum. Description: Biodistribution in rat cerebrum at 0.9 to 1.9 Ci/umol, penile iv after 2.83 mins. The class given is ADME, organism-based. Particulars: in vivo, 170 s. The essentials:
as §2

Data set [8] relates to Plasma. Description: Biodistribution in rat plasma at 0.9 to 1.9 Ci/umol, penile iv after 2.83 mins. The class given is ADME, organism-based. To be noted: in vivo, 170 s. The essentials:
as §2

In data set [9] the test system is Rattus norvegicus. Kind of data set: Biodistribution in rat urine at 0.9 to 1.9 Ci/umol, penile iv after 2.83 mins. The class given is ADME, organism-based. Particulars: in vivo, 170 s. The method, boiled down:
as §2

Data set [10] has as its system Cerebellum. Kind of data set: Biodistribution in rat cerebellum at 0.9 to 1.9 Ci/umol, penile iv after 30 mins. In kind it is ADME, organism-based. Particulars: in vivo, 0.5 h. The method, boiled down:
as §2

For data set [11], the system named is Cerebrum. Description: Biodistribution in rat cerebrum at 0.9 to 1.9 Ci/umol, penile iv after 30 mins. In kind it is ADME, organism-based. Particulars: in vivo, 0.5 h. The method, boiled down:
as §2

The test system of data set [12] is Plasma. Kind of data set: Biodistribution in rat plasma at 0.9 to 1.9 Ci/umol, penile iv after 30 mins. Particulars: in vivo, 0.5 h. In kind it is ADME, organism-based. The method, boiled down: as §2
Data set [13] concerns Cerebellum. Description: Biodistribution in rat cerebellum at 22.94 umol/kg bolus injection after 10 mins. The class given is ADME, organism-based. Particulars: in vivo. The essentials: (§3)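 Carrier-added [11C] tracer (carrier 22.94 µmol/kg) injected as bolus into one rat, tissues and plasma taken at 10 min. Samples extracted into acetonitrile and analysed by radio-HPLC. Results given as % SUV, partitioned into parent and radiometabolites A-C.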

Data set [14] deals with Cerebrum. Kind of data set: Biodistribution in rat cerebrum at 22.94 umol/kg bolus injection after 10 mins. In kind it is ADME, organism-based. Particulars: in vivo. The essentials:
as §3

Data set [15] concerns Plasma. Kind of data set: Biodistribution in rat plasma at 22.94 umol/kg bolus injection after 10 mins. In kind it is ADME, organism-based. Particulars: in vivo. The essentials: as §3
Data set [16] deals with Plasma. Description: Drug level in monkey plasma at 1.35 Ci/umol after 10 mins. To be noted: rhesus monkey. In kind it is ADME, cell-free, Macaca mulatta. The essentials: (§4)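 Two monkey experiments with no-carrier-added [11C] tracer given iv. Anticoagulated venous blood drawn at 10 and 30 min, plasma analysed by radio-HPLC. Parent fraction reported as percent of plasma radioactivity and as % SUV.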

For data set [17], the system named is Plasma. Description: Drug level in monkey plasma at 1.35 Ci/umol after 30 mins. The class given is ADME, cell-free, Macaca mulatta. Particulars: rhesus monkey, 0.5 h. The method, boiled down: as §4
A short description of data set [18]: Radiochemical stability after 3 hrs at pH 7.5. In kind it is physicochemical. To be noted: pH 7.5, 3 h. The essentials:
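Purity of formulated tracer (saline with ethanol and polysorbate 80, pH ~7.5) followed over 3 h by radio-HPLC on a C18 column, MeOH/H2O/Et3N 70:30:0.1.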

Data set [19] can be described thus: Biodistribution in rat cerebrum at 0.9 to 1.9 Ci/umol, penile iv after 2.33 mins. Particulars: in vivo, 140 s.
In data set [20] the test system is Rattus norvegicus. Kind of data set: Ratio of brain radioactivity at maximal uptake to that at 60 min in iv dosed rat after 60 mins. To be noted: in vivo, 1 h.
In another data set the test system is Mus musculus. Kind of data set: Ratio of brain radioactivity at maximal uptake to that at 60 min in iv dosed mouse after 60 mins. To be noted: in vivo, 1 h.
Data set [21] can be described thus: Lipophilicity, log D at pH 7.4. The class given is physicochemical. Particulars: buffer. The method, boiled down: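 Shake-flask partition: 3-5 mg ligand in 0.1 M PBS pH 7.4 (6.0 mL) with n-octanol (1.0 mL), vortexed, shaken, held 10 min at room temperature, centrifuged 5000g. Both phases quantified by reverse-phase HPLC; P taken as organic/aqueous concentration ratio; n = 3.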

In data set [22] the target is Amyloid-beta precursor protein (Homo sapiens, UniProt P05067). Description: Binding affinity to beta amyloid plaque in human Alzheimer's disease brain tissue. In kind it is tissue-based. The method, boiled down: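 Competition binding in human AD brain homogenate (1:500 in PBS) against [3H]PIB (0.4 nM), displacer 10^-10 to 10^-5 M from DMSO dilutions, total volume 1.0 mL PBS, 2 h at 37 °C; filtration on polyethyleneimine-treated GF/B, PBS washes, scintillation counting. One-site competition fit; Ki by Cheng-Prusoff using KD from homologous displacement Scatchard analysis.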

The target of data set [23] is 5-hydroxytryptamine receptor 6 (Homo sapiens) (UniProt P50406). Description: Displacement of […] from 5HT6 receptor at 10 uM.
For data set [24], the target named is 5-hydroxytryptamine receptor 7 (Homo sapiens) (UniProt P34969). Description: Displacement of […] from 5HT7 receptor at 10 uM. (Loss of bound radioactivity is the signal in a displacement assay; it reports binding, not function.)
The target of data set [25] is Alpha-1A adrenergic receptor (Homo sapiens) (UniProt P35348). Description: Displacement of […] from adrenergic Alpha-1A receptor at 10 uM.
Data set [26] addresses Alpha-1B adrenergic receptor (Homo sapiens) (UniProt P35368). Description: Displacement of […] from adrenergic alpha-1b receptor at 10 uM.
For data set [27], the target named is Alpha-2A adrenergic receptor (Homo sapiens) (UniProt P08913). Kind of data set: Displacement of […] from adrenergic alpha-2a receptor at 10 uM.
Data set [28] addresses Beta-2 adrenergic receptor (Homo sapiens) (UniProt P07550). Kind of data set: Displacement of […] from adrenergic beta 2 receptor at 10 uM.
Data set [29] addresses D(1A) dopamine receptor (Homo sapiens) (UniProt P21728). Kind of data set: Displacement of […] from dopamine D1 receptor at 10 uM.
For data set [30], the target named is D(2) dopamine receptor (Homo sapiens) (UniProt P14416). Description: Displacement of […] from dopamine D2 receptor at 10 uM.
In data set [31] the target is D(3) dopamine receptor (Homo sapiens) (UniProt P35462). Kind of data set: Displacement of […] from dopamine D3 receptor at 10 uM.
Data set [32] addresses D(4) dopamine receptor (Homo sapiens) (UniProt P21917). Description: Displacement of […] from dopamine D4 receptor at 10 uM.
The target of data set [33] is D(1B) dopamine receptor (Homo sapiens) (UniProt P21918). Description: Displacement of […] from dopamine D5 receptor at 10 uM.
Data set [34] deals with Histamine H1 receptor (Homo sapiens) (UniProt P35367). Kind of data set: Displacement of […] from histamine H1 receptor at 10 uM.
In data set [35] the target is 5-hydroxytryptamine receptor 1A (Homo sapiens) (UniProt P08908). Kind of data set: Displacement of […] from 5HT1A receptor at 10 uM.
Data set [36] has as its target 5-hydroxytryptamine receptor 1B (Homo sapiens) (UniProt P28222). Kind of data set: Displacement of […] from 5HT1B receptor at 10 uM.
Data set [37] deals with 5-hydroxytryptamine receptor 1D (Homo sapiens) (UniProt P28221). Description: Displacement of […] from 5HT1D receptor at 10 uM.
For data set [38], the target named is 5-hydroxytryptamine receptor 1E (Homo sapiens) (UniProt P28566). Description: Displacement of […] from 5HT1E receptor at 10 uM.
For data set [39], the target named is 5-hydroxytryptamine receptor 2A (Homo sapiens) (UniProt P28223). Kind of data set: Displacement of […] from 5HT2A receptor at 10 uM.
Data set [40] concerns the target 5-hydroxytryptamine receptor 2B (Homo sapiens) (UniProt P41595). Kind of data set: Displacement of […] from 5HT2B receptor at 10 uM.
The target in data set [41] is 5-hydroxytryptamine receptor 2C (Homo sapiens) (UniProt P28335). Kind of data set: Displacement of […] from 5HT2C receptor at 10 uM.
For data set [42], the target named is 5-hydroxytryptamine receptor 3A (Homo sapiens) (UniProt P46098). Kind of data set: Displacement of […] from 5HT3 receptor at 10 uM.
In data set [43] the target is 5-hydroxytryptamine receptor 5A (Homo sapiens) (UniProt P47898). Description: Displacement of […] from 5HT5A receptor at 10 uM.
In data set [44] the target is Mu-type opioid receptor (Homo sapiens) (UniProt P35372). Description: Displacement of radioligand from mu opioid receptor at 10 uM.
Chain of Mu-type opioid receptor (Homo sapiens) (P35372 whole entry): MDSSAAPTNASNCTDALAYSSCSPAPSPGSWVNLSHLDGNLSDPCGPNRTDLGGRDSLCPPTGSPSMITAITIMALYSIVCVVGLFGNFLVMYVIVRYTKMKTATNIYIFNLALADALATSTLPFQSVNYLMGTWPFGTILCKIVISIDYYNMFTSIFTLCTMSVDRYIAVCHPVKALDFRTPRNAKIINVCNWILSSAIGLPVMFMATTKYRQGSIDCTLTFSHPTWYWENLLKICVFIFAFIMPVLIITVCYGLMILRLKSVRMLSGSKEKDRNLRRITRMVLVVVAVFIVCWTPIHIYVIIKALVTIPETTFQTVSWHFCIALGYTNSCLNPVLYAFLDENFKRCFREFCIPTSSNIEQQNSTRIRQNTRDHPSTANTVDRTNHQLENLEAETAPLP

Chain of Amyloid-beta precursor protein (P05067 whole entry): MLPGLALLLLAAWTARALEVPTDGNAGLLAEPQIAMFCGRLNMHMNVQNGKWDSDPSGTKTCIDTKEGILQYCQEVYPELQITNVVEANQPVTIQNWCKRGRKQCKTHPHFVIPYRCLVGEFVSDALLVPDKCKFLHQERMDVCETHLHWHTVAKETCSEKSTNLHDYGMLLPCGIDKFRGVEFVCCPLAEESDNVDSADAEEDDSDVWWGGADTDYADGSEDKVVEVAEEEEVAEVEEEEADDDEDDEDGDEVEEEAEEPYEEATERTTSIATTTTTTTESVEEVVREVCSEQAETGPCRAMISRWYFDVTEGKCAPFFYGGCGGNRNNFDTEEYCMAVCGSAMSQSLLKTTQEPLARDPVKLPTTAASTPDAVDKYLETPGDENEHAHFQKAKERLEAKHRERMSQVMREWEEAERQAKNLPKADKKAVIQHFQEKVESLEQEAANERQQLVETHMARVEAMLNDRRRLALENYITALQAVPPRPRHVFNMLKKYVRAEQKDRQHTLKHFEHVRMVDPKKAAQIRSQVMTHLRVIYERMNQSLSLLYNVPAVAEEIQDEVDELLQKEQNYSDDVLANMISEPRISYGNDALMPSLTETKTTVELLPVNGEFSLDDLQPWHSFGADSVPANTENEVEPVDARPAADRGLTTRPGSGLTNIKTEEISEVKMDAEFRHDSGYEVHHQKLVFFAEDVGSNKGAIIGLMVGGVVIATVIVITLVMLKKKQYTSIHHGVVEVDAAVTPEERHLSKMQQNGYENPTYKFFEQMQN
Chain of 5-hydroxytryptamine receptor 6 (Homo sapiens) (P50406 whole entry): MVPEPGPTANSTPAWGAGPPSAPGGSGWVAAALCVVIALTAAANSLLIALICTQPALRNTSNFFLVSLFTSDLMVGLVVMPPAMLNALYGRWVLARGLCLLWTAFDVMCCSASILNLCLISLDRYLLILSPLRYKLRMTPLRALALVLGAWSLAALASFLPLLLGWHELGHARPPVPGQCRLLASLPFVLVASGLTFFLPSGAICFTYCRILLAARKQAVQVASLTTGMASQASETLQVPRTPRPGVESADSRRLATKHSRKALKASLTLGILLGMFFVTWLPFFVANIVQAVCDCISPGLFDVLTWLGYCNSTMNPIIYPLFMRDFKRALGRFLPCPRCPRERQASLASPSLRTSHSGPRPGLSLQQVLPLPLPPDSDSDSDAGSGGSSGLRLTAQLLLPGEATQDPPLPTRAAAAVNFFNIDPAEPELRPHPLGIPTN
Chain of D(3) dopamine receptor (Homo sapiens) (P35462 whole entry): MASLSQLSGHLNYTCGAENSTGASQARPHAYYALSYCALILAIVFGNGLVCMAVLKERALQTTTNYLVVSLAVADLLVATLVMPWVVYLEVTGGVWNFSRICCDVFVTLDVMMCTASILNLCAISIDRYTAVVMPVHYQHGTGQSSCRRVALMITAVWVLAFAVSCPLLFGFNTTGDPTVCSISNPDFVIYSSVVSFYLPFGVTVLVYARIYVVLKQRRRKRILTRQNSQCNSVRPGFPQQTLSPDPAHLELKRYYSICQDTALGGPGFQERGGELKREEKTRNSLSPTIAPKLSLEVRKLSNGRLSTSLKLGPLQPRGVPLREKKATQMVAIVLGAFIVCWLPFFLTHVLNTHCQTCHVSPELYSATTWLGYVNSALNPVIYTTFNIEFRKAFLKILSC
Chain of 5-hydroxytryptamine receptor 1B (Homo sapiens) (P28222 whole entry): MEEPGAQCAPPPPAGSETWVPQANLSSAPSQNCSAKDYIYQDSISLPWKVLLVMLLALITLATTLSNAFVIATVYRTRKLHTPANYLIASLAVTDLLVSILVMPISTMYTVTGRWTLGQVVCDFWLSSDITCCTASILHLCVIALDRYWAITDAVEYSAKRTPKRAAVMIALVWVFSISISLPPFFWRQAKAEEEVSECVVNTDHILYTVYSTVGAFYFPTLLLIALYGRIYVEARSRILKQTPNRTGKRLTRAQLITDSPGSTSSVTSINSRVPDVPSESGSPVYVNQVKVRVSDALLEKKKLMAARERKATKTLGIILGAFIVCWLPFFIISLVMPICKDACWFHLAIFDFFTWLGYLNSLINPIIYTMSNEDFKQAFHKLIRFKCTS
Chain of Alpha-2A adrenergic receptor (Homo sapiens) (P08913 whole entry): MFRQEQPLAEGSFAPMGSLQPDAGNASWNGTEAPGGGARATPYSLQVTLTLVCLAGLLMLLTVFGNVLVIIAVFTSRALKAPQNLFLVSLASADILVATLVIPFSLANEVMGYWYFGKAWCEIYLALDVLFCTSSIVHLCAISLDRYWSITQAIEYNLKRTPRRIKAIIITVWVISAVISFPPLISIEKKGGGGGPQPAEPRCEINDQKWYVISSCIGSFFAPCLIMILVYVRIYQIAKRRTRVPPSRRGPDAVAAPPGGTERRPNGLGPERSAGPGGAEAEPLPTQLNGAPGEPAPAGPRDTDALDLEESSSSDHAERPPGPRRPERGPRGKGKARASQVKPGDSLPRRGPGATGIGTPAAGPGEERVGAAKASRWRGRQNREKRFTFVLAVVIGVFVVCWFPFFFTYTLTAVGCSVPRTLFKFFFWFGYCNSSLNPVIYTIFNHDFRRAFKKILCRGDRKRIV
Chain of 5-hydroxytryptamine receptor 5A (Homo sapiens) (P47898 whole entry): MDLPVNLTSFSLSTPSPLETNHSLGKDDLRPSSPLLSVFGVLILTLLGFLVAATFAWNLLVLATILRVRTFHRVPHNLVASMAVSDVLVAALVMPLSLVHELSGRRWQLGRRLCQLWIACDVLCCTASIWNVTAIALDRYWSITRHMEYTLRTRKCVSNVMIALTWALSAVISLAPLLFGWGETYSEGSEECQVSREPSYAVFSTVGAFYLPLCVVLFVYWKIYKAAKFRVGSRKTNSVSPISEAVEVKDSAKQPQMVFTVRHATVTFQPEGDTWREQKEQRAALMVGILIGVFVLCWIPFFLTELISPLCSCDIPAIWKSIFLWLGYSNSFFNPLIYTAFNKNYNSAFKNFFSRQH
Chain of 5-hydroxytryptamine receptor 7 (Homo sapiens) (P34969 whole entry): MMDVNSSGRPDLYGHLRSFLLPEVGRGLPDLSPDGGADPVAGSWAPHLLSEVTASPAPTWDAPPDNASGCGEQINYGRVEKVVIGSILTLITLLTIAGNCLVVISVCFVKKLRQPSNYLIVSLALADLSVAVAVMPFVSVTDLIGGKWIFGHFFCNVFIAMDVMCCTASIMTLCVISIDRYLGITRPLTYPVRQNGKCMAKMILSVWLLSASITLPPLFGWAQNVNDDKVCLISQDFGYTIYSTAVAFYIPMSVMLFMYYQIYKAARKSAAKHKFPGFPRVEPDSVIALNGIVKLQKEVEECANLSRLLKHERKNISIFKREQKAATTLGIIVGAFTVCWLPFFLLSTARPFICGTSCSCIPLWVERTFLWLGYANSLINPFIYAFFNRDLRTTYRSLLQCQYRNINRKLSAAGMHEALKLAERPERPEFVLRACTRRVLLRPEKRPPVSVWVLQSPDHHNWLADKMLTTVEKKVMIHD
Chain of 5-hydroxytryptamine receptor 2B (Homo sapiens) (P41595 whole entry): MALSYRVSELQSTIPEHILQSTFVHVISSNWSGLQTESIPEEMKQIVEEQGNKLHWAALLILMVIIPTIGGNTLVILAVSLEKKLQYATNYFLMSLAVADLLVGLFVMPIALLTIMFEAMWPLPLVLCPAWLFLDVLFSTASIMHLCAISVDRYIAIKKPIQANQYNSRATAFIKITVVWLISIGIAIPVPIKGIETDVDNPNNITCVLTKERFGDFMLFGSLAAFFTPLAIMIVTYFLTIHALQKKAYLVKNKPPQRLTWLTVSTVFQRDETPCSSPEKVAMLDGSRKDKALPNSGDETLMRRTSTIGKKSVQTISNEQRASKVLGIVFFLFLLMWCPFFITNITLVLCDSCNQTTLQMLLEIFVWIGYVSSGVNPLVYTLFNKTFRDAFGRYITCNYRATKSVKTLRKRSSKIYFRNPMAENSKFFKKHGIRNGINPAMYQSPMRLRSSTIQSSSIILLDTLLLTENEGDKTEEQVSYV
Chain of 5-hydroxytryptamine receptor 2A (Homo sapiens) (P28223 whole entry): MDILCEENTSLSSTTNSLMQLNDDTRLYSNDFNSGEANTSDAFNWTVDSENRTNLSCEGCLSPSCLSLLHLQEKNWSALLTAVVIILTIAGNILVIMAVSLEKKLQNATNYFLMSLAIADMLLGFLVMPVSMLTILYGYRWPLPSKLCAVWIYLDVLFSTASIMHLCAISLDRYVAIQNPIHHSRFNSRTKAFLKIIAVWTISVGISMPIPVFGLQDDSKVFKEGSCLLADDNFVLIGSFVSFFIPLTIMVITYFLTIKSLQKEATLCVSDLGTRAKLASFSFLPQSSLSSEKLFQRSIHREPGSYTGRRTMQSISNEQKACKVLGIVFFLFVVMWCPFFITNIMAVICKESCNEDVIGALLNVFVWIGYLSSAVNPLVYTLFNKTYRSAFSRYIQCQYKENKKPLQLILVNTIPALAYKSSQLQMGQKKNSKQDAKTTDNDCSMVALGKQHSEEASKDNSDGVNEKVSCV

`CN(C)c1ccc(-c2cn3cc(S[11CH3])ccc3n2)cc1`: the remaining at 1 h in data set [1] worked out at 91%; in data set [2] it was 93.6%. Also, the remaining at 0.5 h in data set [3] is 96.2%. In addition, the remaining at 1.5 h in data set [4] worked out at 94.5%. Besides, the Drug uptake is 9.57% in the data set on Plasma [5]; 31.9% in the data set with Cerebellum [6]; 30.2% with Cerebrum [7]; 9.15% in the data set with Plasma [8]; 25.7% with Rattus norvegicus [9]; 18.6% in the data set with Cerebellum [10]. The Drug uptake in the data set with Cerebrum [11] is on record as 13%; in the data set with Plasma [12], 0.2%; in the data set on Cerebellum [13], 83.1%; in the data set with Cerebrum [14], 80.9%; in the data set on Plasma [15], 55.3%; in data set [19] it was 41.9%. Besides, the Activity with Plasma [16] turned out to be 12.4%; in the data set on Plasma [17], 3.5%. In data set [18], the Stability result is given as “Stable”. The Ratio in the data set on Rattus norvegicus [20] is 18.7; in the data set on Mus musculus, 11.1.

Turning to `CN(C)c1ccc(-c2cn3cc(I)ccc3n2)cc1`, the logD in data set [21] was found to be 3.58.

In data set [22], `CNc1ccc(-c2cn3cc(SC)ccc3n2)cc1` displayed a Ki of 80 nM. For the same compound, in data set [21], the pH-dependent lipophilicity (logD) was determined as 3.6.

In the case of `CSc1ccc2nc(-c3ccc(N(C)C)cc3)cn2c1`, the Activity in [23], in data set [24], in data set [25], in data set [26], in data set [27] and in data set [28] was less than 50% each time. The Activity in data set [29], in data set [30], in data set [31], in data set [32], in [33] and in data set [34] was less than 50% each time. Besides, the Activity in data set [35], in [36], in data set [37], in [38], in [39] and in data set [40] was less than 50% throughout. For the same compound, the Activity in data set [41], in data set [42] and in data set [43] was less than 50% throughout. The compound further registered a logD in [21] of 4.1. Moreover, the inhibition in [44] is less than 50%.

The compound `CSc1ccc2nc(-c3ccc(N)cc3)cn2c1` had a Ki in data set [22] of 377 nM. This compound also returned a logD in data set [21] of 2.6.

With `CSc1ccc2nc(-c3ccc(N(C)[11CH3])cc3)cn2c1`, the Ratio with Rattus norvegicus [20] was 6.1.

`COC(=O)CCSc1ccc2nc(-c3ccc(N(C)C)cc3)cn2c1` yielded an inhibition constant Ki in data set [22] of 205 nM. The logD in data set [21] was determined as 3.6.

As a reminder, the logD is the decadic logarithm of the distribution of all forms, ionised or not, between an organic phase and buffer at a given pH. The Ki is the dissociation constant of the complex between target and ligand, obtained from inhibition or displacement. For orientation: inhibition means the percentage by which the read-out fell short of the control.
